# From PubChem BioAssay
# Rows were chosen to be rich in hits. Some 3.3% of all compounds tested hit in one or more screens of this group.
# SENP7 inh = SENP7 protease inhibitors, primary screen, biochemical, luminescence, uHTS; Sentrin-specific protease 7 (Homo sapiens), Q9BQF6; recombinant SENP7, Z-RLRGG-aminoluciferin luminescence, 40 min; inhibition, % at 5 µM; hit rate 1.5% among 330,000;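 active = inhibition above about 50% at the single test dose, limit read from the data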;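 also: plate controls were DMSO with enzyme for no effect and no enzyme buffer wells for full effect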
# Target sequence (Q9BQF6 706-1050 limits assumed): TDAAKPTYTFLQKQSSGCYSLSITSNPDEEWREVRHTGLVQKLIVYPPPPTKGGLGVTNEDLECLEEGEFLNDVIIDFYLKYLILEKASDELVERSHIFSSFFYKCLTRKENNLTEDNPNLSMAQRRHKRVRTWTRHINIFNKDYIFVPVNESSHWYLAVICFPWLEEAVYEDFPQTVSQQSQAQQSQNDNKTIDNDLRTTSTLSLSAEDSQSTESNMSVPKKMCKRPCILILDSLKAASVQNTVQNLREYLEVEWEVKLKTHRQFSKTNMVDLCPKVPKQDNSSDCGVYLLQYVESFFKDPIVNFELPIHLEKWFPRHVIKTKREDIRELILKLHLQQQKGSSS
# SENP8 block-1 = human SENP8 protease inhibitors, primary screen, biochemical, fluorescence, Nedd8 protein substrate, uHTS. hit rate 0.64% among 360,000. inhibition, % at 20 µM. recombinant SENP8. Sentrin-specific protease 8 (Homo sapiens), Q96LD8. AID 602440, 2012; in the data active = inhibition mostly above about 40%, no sharp cut-off; inactive = mostly below about 27%
# SENP6 block = SENP6 protease inhibitors, primary screen, biochemical, luminescence, uHTS; inhibition, % at 10 µM; hit rate 1.8% among 330,000; Recombinant SENP6 catalytic domain, aminoluciferin luminescence;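 active = inhibition above about 50% at the single tested dose, limit read from the data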;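 also: plate controls were DMSO wells with enzyme for no effect and DMSO wells lacking enzyme for full effect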
# SENP1 inh = human SENP1 catalytic domain inhibitors, primary screen, biochemical, FRET, uHTS. Sentrin-specific protease 1 (Homo sapiens), Q9P0U3. recombinant SENP1 catalytic domain, CyPet-SUMO1-YPet FRET cleavage. inhibition, % at 10 µM. hit rate 0.21% among 360,000;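 active = inhibition at least 30% at 10 µM, raw YFP signal under a set limit, fluorescence ratio 0.5 to 1.5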;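 also: 0% = enzyme with DMSO and 100% = no enzyme wells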
# Target sequence (Q9P0U3 419-644 limits assumed): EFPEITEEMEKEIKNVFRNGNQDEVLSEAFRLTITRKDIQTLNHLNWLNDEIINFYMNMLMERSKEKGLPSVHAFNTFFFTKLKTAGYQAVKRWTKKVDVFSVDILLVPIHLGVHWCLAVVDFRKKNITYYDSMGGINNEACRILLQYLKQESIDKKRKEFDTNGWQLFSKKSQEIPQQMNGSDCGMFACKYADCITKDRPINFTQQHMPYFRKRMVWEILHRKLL
#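 system = hSENP1 catalytic domain, recombinant | reagent = SFCypet-SUMO1-SFYpet substrate at 25 nM | doses = one dose per compound, 10 µM, 0.5% DMSO | incubation = enzyme reaction for 50 min at room temperature, dark | measured by = FRET, CFP and YFP emission | controls = no-enzyme low, enzyme-DMSO high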
# SENP8 block-2 = SENP8 protease inhibitors, primary screen, biochemical, luminescence; Sentrin-specific protease 8 (Homo sapiens), Q96LD8; purified SENP8, Z-RLRGG-aminoluciferin cleavage; inhibition, % at 10 µM; hit rate 1.2% among 330,000; in the data active = inhibition above about 50%
# NRP1-CendR mod = modulators of CendR peptide binding to NRP-1, primary screen, biochemical, fluorescence polarization, uHTS; FAM-RPARPAR peptide binding to NRP-1; Neuropilin-1 (Homo sapiens), O14786; AID 602438, 2012; inhibition, % at 25 µM; hit rate 0.85% among 360,000;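 active = inhibition or corrected inhibition above about 18%, plus a signal ratio from 0.5 to 1.5, limit read from the data, passing the limit was not always enough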
# SENP8 confirm = SENP8 protease inhibitors, retest, confirmation, biochemical, luminescence, single concentration | shares compounds with SENP7 inh | Recombinant SENP8, Z-RLRGG-aminoluciferin luminescence, 60 min | inhibition, % at 12.5 µM | hit rate 40% among 6,200 | AID 488912, 2010;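 active = mean inhibition across replicates above about 50%, limit read from the data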
# SENP6 conf = SENP6 protease inhibitors, confirmation, biochemical, luminescence, single concentration. shares compounds with SENP7 inh. recombinant SENP6, Z-RLRGG-aminoluciferin luminescence. inhibition, % at 12.5 µM. hit rate 58% among 6,200. AID 488915, 2010
# SENP7 confirm = SENP7 protease inhibitors, retest, confirmation, biochemical, luminescence, single concentration; shares compounds with SENP7 inh; recombinant SENP7, Z-RLRGG-aminoluciferin luminescence, 40 min; inhibition, % at 12.5 µM; hit rate 69% among 6,200; AID 488917, 2010
# Casp3 select = caspase-3 protease inhibitors, confirmation, selectivity assay for SENP inhibitor project, biochemical, single concentration; AID 488918, 2010; shares compounds with SENP7 inh; purified caspase-3, Z-DEVD-aminoluciferin luminescence, 60 min; inhibition, % at 12.5 µM; hit rate 60% among 6,200;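 active = mean inhibition above about 50%, limit read from the data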;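 also: plate controls were enzyme with DMSO for no effect and wells without caspase-3 for full effect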
# SENP luc ctr = counter-screen for SENP inhibitors: luminescence interference; shares compounds with SENP7 inh; Pre-incubated SENP8/Z-RLRGG-aminoluciferin, luciferase luminescence interference; inhibition, % at 12.5 µM; hit rate 39% among 6,200;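 active = mean inhibition above about 50% when retested at one dose, limit read from the data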;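 also: plate controls were DMSO wells with completed reaction for no effect and substrate without enzyme for full effect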
# Starred values were filed as active, the others as inactive; i = inactive; nt = no result shown.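 The calls were made as follows, unless noted: active = mean inhibition above about 50% in the one-dose retest (limit read from the data); inactive = the rest.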
SMILES,SENP7 inh,SENP8 block-1,SENP6 block,SENP1 inh,SENP8 block-2,NRP1-CendR mod,SENP8 confirm,SENP6 conf,SENP7 confirm,Casp3 select,SENP luc ctr
Cc1ccc(-n2nc3ccc(NC(=O)C(C)C)cc3n2)cc1,80.4*,-376.2,76.3*,-4.4,38.7,-5.8,-14.9,-1.4,40.2,4.9,-2.7
O=C(Nc1ccc(F)cc1)C(c1ccccc1OC(F)(F)F)N1CCN(C(=O)c2ccco2)CC1 (stereo unspecified),nt,15.3,nt,2.2,nt,2.0,nt,nt,nt,nt,nt
COc1cccc(/C=N/Nc2ccc(C(=O)O)cc2)c1O,99.1*,-28.7,99.5*,-6.9,97.7*,-5.1,98.7*,99.6*,102.3*,98.3*,96.8*
NC1=Nc2cccc3cccc1c23,1.5,-351.2,66.2*,-34.1,10.9,-14.5,1.3,23.3,9.4,3.0,1.7
N/C(=N\O)c1ccc([N+](=O)[O-])s1,7.0,30.6,7.4,1.2,5.5,-11.3,nt,nt,nt,nt,nt
CC1=C/C(=C(\c2ccc(O)c(C)c2)c2ccccc2S(=O)(=O)O)C=CC1=O,7.6,17.3,43.5,7.6,14.6,1.1,nt,nt,nt,nt,nt
COc1ccc(CNC(=O)c2c(C)oc3c2C(=O)c2ccccc2C3=O)cc1,38.3,64.3*,66.4*,13.2,34.1,-11.2,33.4,60.6*,20.8,70.4*,5.9
O=c1[nH]c2ccccc2cc1-c1nnn(-c2ccc(F)cc2)n1,8.8,i,-14.4,-13.2,-16.1,3.8,nt,nt,nt,nt,nt
N#C/C(=N\Nc1cccc([N+](=O)[O-])c1)C(=O)c1ccc(Br)cc1,0.4,6.6,71.5*,-1.4,60.3*,8.8,-0.1,65.6*,44.8,3.7,59.1*
Cc1oncc1C(=O)Nc1ccc2ccccc2c1,80.9*,-7.6,87.7*,-1.2,67.3*,12.7,24.9,65.2*,95.7*,75.4*,77.2*
Cn1c(SCc2ccccc2F)nc2cccnc21,47.9,10.4,60.4*,2.9,25.3,-2.5,53.5*,50.7*,80.9*,63.5*,57.4*
CCOC(=O)Cc1ccc(Nc2nc(NCc3cccs3)nc3ccsc23)cc1,nt,-462.3,nt,-0.6,nt,-4.8,nt,nt,nt,nt,nt
CN=c1scc(-c2ccccc2F)n1/N=C/c1ccc[nH]1,-0.2,-13.0,-16.1,-18.7,90.8*,-128.0,98.2*,99.5*,102.6*,96.0*,97.4*
O=C1NC(=S)N/C1=C/c1cccc([N+](=O)[O-])c1,1.0,3.5,-8.7,1.4,-8.8,3.2,nt,nt,nt,nt,nt
Cn1c(=O)c(=O)n(C)c2cc(S(=O)(=O)N3CCOCC3)ccc21,4.8,-16.2,0.0,1.1,-3.2,-3.1,nt,nt,nt,nt,nt
O=c1cc(CO)oc2ccccc12,-3.8,7.0,-13.1,1.8,-7.6,11.8,nt,nt,nt,nt,nt
Cc1ccccc1OCC(O)Cn1c(=N)n(Cc2ccccc2)c2ccccc21 (stereo unspecified),50.8*,20.2,-18.4,1.7,-5.4,2.0,-30.4,-20.3,-10.5,-10.7,-15.5
CC(C)(C)c1cc(NC(=O)Nc2ccccc2)no1,7.4,22.6,30.0,1.1,12.8,-2.4,nt,nt,nt,nt,nt
CC1(C(=O)Nc2nnc(C(C)(C)C)s2)Cc2ccccc2C(=O)O1 (stereo unspecified),100.9*,12.0,-14.2,0.8,0.7,-3.7,-0.6,-1.8,-3.3,-2.0,0.5
O=C(Nc1ccc(Cl)cc1)C1=Cc2ccccc2OC1,45.2,-19.0,66.1*,-1.7,45.5,1.1,52.6*,62.0*,86.7*,35.4,34.3
Oc1c(Br)cc(Br)cc1C=Nc1ccc2[nH]ncc2c1,28.0,-321.6,56.3*,-35.2,32.4,-115.9,0.0,11.8,-5.3,5.0,3.4
COc1ccc2c(c1)C(CC(C)=O)N(c1ccc(-c3cccs3)cc1)C(c1ccsc1)=C2 (stereo unspecified),nt,-401.0,nt,-33.5,nt,-41.4,nt,nt,nt,nt,nt
O=C(c1ccc(Br)cc1)c1cc2ccc(O)cc2oc1=O,50.9*,-111.5,90.4*,-22.2,91.8*,-18.2,91.6*,94.9*,101.1*,96.1*,94.9*
COc1ccc(CN=C(C)c2c(C(F)(F)F)[nH]n(-c3nc4ccccc4s3)c2=O)cc1,91.3*,7.9,85.2*,-0.3,49.5,-7.5,17.0,15.9,20.6,50.1*,54.2*
CC(C(=O)N(C)C1CCS(=O)(=O)C1)N1C(=O)/C(=C/c2ccc(F)cc2)SC1=S (stereo unspecified),7.2,17.1,10.8,1.3,6.1,-0.1,nt,nt,nt,nt,nt
SMILES,SENP7 inh,SENP8 block-1,SENP6 block,SENP1 inh,SENP8 block-2,NRP1-CendR mod,SENP8 confirm,SENP6 conf,SENP7 confirm,Casp3 select,SENP luc ctr
Cc1ccccc1C(=O)Nc1ccc(Br)c(C)n1,66.1*,11.7,58.9*,2.4,42.6,7.5,60.7*,61.5*,87.0*,65.2*,58.4*
O=C(Nc1ccc(Br)cn1)c1ccc2ccccc2c1,61.4*,0.0,-0.8,2.6,-11.3,2.8,-9.3,-7.0,-1.7,8.3,3.0
Cc1cccc(N/C=C/C(=O)c2cccs2)c1C,93.8*,-22.5,94.8*,-30.3,95.2*,-11.6,11.2,98.8*,102.1*,94.6*,95.0*
CCC(=O)Oc1ccc(NC(=O)c2ccco2)cc1,5.9,11.4,-26.7,2.0,-16.5,4.8,nt,nt,nt,nt,nt
O=C(Nc1ccc(N2CCCC2)cc1)c1cccc(Cl)c1,94.3*,30.1,88.0*,0.9,87.0*,-12.2,2.9,55.9*,51.1*,73.3*,9.3
CCc1cc(-c2nnn(-c3cc(C(C)C)ccc3C)c2CC)ccc1-c1cn(CCc2c[nH]c3ccccc23)nn1,nt,4.8,nt,-0.7,nt,-13.5,nt,nt,nt,nt,nt
COC(=O)[C@@H]1ON2OCC(C)=C3CCCC[C@@]32[C@H]1C(=O)OC,nt,25.0,nt,-2.4,nt,7.8,nt,nt,nt,nt,nt
COC(=O)N/N=C/c1cccc(OC(=O)c2ccc3c(c2)OCO3)c1,31.6,20.5,38.8,2.2,6.9,7.6,nt,nt,nt,nt,nt
O=C(COC(=O)c1cccs1)c1ccc2c(c1)OCCO2,13.9,13.5,94.9*,3.2,79.9*,3.5,98.6*,99.4*,102.5*,96.9*,97.0*
